In ChEMBL document CHEMBL4196177, “Synthesis, Evaluation, and Structure-Activity Relationship Study of Lanosterol Derivatives To Reverse Mutant-Crystallin-Induced Protein Aggregation” (J Med Chem, 2018):
The source made the active and inactive calls. The rule behind the calls is not given here.

Key:
Assay type in all cases: cell-based
[1] = tested on: T1, Alpha-crystallin A chain (Homo sapiens), P02489 [Y118D]; experiment: Inhibition of alpha-crystallin A Y118D mutant (unknown origin)-induced intracellular protein aggregation expressed in human HeLa cells or HLE-B3 cells at 4 uM incubated for 6 to 8 hrs by fluorescence microscopy relative to untreated control
T1 sequence (whole entry): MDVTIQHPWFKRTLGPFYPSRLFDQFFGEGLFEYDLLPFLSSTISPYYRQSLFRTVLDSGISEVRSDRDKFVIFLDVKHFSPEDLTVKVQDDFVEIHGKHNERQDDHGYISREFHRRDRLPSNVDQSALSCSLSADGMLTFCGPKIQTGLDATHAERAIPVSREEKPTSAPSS
Procedure, shortened: (§1)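 Cells were transfected with mutant crystallin and incubated 16 h to overexpress it and form aggregates. Compounds were then added to the medium for 6~8 h. Aggregates were scored by fluorescence microscopy, and percent inhibition was calculated against DMSO-treated cells.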

[2] = tested on: T2, Alpha-crystallin B chain (Homo sapiens), P02511 [R120G]; experiment: Inhibition of alpha-crystallin B R120G mutant (unknown origin)-induced cytotoxicity in human HeLa cells assessed as increase in cell viability at 0.04 to 4 uM incubated for 12 hrs by CCK8 assay
T2 sequence (whole entry): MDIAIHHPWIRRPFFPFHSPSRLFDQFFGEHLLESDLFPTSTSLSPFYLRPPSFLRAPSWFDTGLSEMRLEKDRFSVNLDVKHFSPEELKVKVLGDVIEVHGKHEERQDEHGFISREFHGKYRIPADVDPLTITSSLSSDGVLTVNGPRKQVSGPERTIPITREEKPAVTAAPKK

[3] = tested on: T2, Alpha-crystallin B chain (Homo sapiens), P02511 [R120G]; experiment: Inhibition of alpha-crystallin B R120G mutant (unknown origin)-induced cytotoxicity in human HLE-B3 cells assessed as increase in cell viability at 0.04 to 4 uM incubated for 12 hrs by CCK8 assay
[4] = Toxicity in human HLE-B3 cells transfected with peGFP-N1 assessed as reduction in cell viability of at 0.04 to 4 uM incubated for 12 hrs by CCK8 assay
[5] = tested on: T3, Beta-crystallin B2 (Homo sapiens), P43320 [V187E]; experiment: Inhibition of beta-crystallin B2 V187E mutant (unknown origin)-induced cytotoxicity in human HLE-B3 cells assessed as increase in cell viability at 0.04 to 4 uM incubated for 12 hrs by CCK8 assay
T3 sequence (whole entry): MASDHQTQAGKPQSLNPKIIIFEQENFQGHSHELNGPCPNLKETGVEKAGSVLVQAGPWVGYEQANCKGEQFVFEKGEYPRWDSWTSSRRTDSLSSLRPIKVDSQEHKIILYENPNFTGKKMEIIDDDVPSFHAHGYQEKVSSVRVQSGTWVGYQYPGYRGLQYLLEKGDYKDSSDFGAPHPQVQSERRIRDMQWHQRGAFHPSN

[6] = tested on: T3, Beta-crystallin B2 (Homo sapiens), P43320 [V187E]; experiment: Inhibition of beta-crystallin B2 V187E mutant (unknown origin)-induced cytotoxicity in human HeLa cells assessed as increase in cell viability at 0.04 to 4 uM incubated for 12 hrs by CCK8 assay
[7] = tested on: T4, Gamma-crystallin C (Homo sapiens), P07315 [G129C]; experiment: Inhibition of gamma-crystallin C G129C mutant (unknown origin)-induced cytotoxicity in human HLE-B3 cells assessed as increase in cell viability at 0.04 to 4 uM incubated for 12 hrs by CCK8 assay
T4 sequence (whole entry): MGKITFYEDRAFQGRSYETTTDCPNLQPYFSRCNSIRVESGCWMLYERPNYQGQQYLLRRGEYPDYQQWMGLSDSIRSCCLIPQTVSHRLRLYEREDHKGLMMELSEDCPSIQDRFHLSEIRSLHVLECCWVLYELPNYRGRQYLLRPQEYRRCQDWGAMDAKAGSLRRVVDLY

[8] = tested on: T4, Gamma-crystallin C (Homo sapiens), P07315 [G129C]; experiment: Inhibition of gamma-crystallin C G129C mutant (unknown origin)-induced cytotoxicity in human HeLa cells assessed as increase in cell viability at 0.04 to 4 uM incubated for 12 hrs by CCK8 assay
[9] = tested on: HeLa; experiment: Toxicity in human HeLa cells transfected with peGFP-N1 assessed as reduction in cell viability of at 0.04 to 4 uM incubated for 12 hrs by CCK8 assay
[10] = tested on: T2, Alpha-crystallin B chain (Homo sapiens), P02511 [R120G]; experiment: Inhibition of alpha-crystallin B R120G mutant (unknown origin)-induced intracellular protein aggregation expressed in human HeLa cells at 4 uM incubated for 6 to 8 hrs by fluorescence microscopy relative to untreated control
Procedure, shortened: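 Cells were transfected with mutant crystallin constructs using Lipofectamine 2000 and cultured for 16 h until the overexpressed mutants formed aggregates. Compounds were then added to the culture medium and incubated for 6~8 h. Aggregate dissolution was scored by fluorescence microscopy. For αB R120G, % inhibition at 0.4 and 4 µM was calculated against DMSO-treated cells; values are mean ± error.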

[11] = tested on: T4, Gamma-crystallin C (Homo sapiens), P07315 [G129C]; experiment: Inhibition of gamma-crystallin C G129C mutant (unknown origin)-induced intracellular protein aggregation expressed in human HeLa cells or HLE-B3 cells at 4 uM incubated for 6 to 8 hrs by fluorescence microscopy relative to untreated control; procedure, shortened: as §1
[12] = tested on: T3, Beta-crystallin B2 (Homo sapiens), P43320 [V187E]; experiment: Inhibition of beta-crystallin B2 V187E mutant (unknown origin)-induced intracellular protein aggregation expressed in human HeLa cells or HLE-B3 cells at 4 uM incubated for 6 to 8 hrs by fluorescence microscopy relative to untreated control; procedure, shortened: as §1
[13] = tested on: T5, Gamma-crystallin D (Homo sapiens), P07320 [W43R]; experiment: Inhibition of gamma-crystallin D W43R mutant (unknown origin)-induced intracellular protein aggregation expressed in human HeLa cells or HLE-B3 cells at 4 uM incubated for 6 to 8 hrs by fluorescence microscopy relative to untreated control; procedure, shortened: as §1
T5 sequence (whole entry): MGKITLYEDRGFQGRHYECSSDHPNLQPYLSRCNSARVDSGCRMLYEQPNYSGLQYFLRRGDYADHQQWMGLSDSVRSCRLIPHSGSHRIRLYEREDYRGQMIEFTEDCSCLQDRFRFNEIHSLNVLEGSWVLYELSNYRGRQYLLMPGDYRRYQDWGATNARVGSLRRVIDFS

## C[C@H](CCCC(C)(C)O)[C@H]1CC[C@H]2[C@@H]3CC=C4C[C@@H](O)CC[C@]4(C)[C@H]3CC[C@]12C
[1]
  inhibition: Active
[2]
  inhibition: inactive
[3]
  inhibition: inactive
[4]
  Activity: Toxic
[5]
  inhibition: inactive
[6]
  inhibition: inactive
[7]
  inhibition: inactive
[8]
  inhibition: inactive
[9]
  Activity: Toxic

## N[C@@H](CCC(=O)N[C@@H](CS)C(=O)NCC(=O)O)C(=O)O
[10]
  inhibition: inactive

## O=C1O[C@H]([C@@H](O)CO)C([O-])=C1O.[Na+]
[10]
  inhibition: inactive

## CC(C)=CCC[C@@H](C)[C@H]1CC[C@@]2(C)C3=C(CC[C@]12C)[C@@]1(C)CC[C@H](O)C(C)(C)[C@@H]1CC3
[11]
  inhibition: Active
[1]
  inhibition: Active
[12]
  inhibition: Active
[13]
  inhibition: Active

## O=C(O)c1cc(O)c2c3nc4ccccc4oc-3cc(=O)c2n1
[10]
  inhibition: inactive

## O=C(O)COc1nn(Cc2ccccc2)c2ccccc12
[10]
  inhibition: inactive
